Measured values reported in ChEMBL document CHEMBL1154823, “Polyacetylenes from Bupleurum longiradiatum” (J Nat Prod, 2009).
pIC50: −log10 of the molar value.

Tested on: HL-60
Experiment: Growth inhibition of human HL60 cells after 3 days by MTT assay
Format: functional, cell-based
Conditions: HL-60, 72 h
Outline: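 HL-60 human leukemia cells, […], seeded at 4000-5000 cells/well and […] before compound addition. Compounds tested at 0.01, 0.1, 1, 10 and 100 µg/mL for 3 days. MTT (5 mg/mL) added, formazan dissolved in DMSO after 4 h, OD read at 570 nm. Growth inhibition (%) = (OD_control − OD_treated)/OD_control × 100. Doxorubicin served as positive control.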

| pIC50 | SMILES |
| --- | --- |
| < 5.00 | OC/C=C\C#CC#CC/C=C\CCCCCCCCO |
| 4.96 | CCCCCC/C=C/C=C/C#CC#C/C=C\CO |
| 4.96 | CCCCC/C=C\CC#CC#C/C=C\CO |
| < 5.00 | CC(=O)OC/C=C/C=C/C#CC/C=C\CCCCCCCCOC(C)=O |
| 4.96 | CCCCCC/C=C/C=C/C#C/C=C/C=C/COC(C)=O |
| 4.96 | CCCCCCC/C=C\CC#C/C=C/C=C/COC(C)=O |
| < 5.00 | OC/C=C/C=C/C#CC/C=C\CCCCCCCCO |
| 4.96 | CCCC/C=C/C=C/C#CC#C/C=C\CO |
| 5.03 | CCC[C@H](O)CC/C=C/C=C/C#CC#C/C=C\COC(C)=O |
| 4.96 | CCCC(=O)CC/C=C/C=C/C#CC#C/C=C\CO [BUPLEURONOL] |

| SMILES | pIC50 |
| --- | --- |
| CCCCCCC/C=C\CC#CC#C/C=C\CO | 4.96 |
| CCC[C@H](CC/C=C/C=C/C#CC#C/C=C\CO)OC(C)=O [ACETYLBUPLEUROTOXIN] | 4.96 |
| CCC[C@H](O)CC/C=C/C=C/C#CC#C/C=C\CO [BUPLEUROTOXIN] | 5.31 |
